Screening results (PubChem BioAssay)
Rows were chosen to be rich in hits. Some 6.7% of all compounds tested hit in one or more screens of this group.
NR3A LBD binder: modulates the human NR3A ligand-binding domain; NR3A LBD differential scanning fluorimetry, Tm shift; 0% = protein alone, 100% = glycine-bound protein; Tm shift relative to glycine control, % at 25 µM; actives 2.5% (n = 340,000); AID 1259313;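 active = melting temperature shift of at least 10% of the positive control shift, at one fixed dose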
T cruzi inh: T. cruzi replication inhibition | actives 1.4% (n = 300,000) | T. cruzi beta-gal in NIH3T3, luminescence, 90 h | inhibition, % (no concentration beside the values);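 active = mean inhibition across valid replicates above about 55%, limit read from the data; inconclusive = mean below that limit but half or more replicates reach it; inactive = mean below it, under half of replicates reach it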;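 note: signal also drops with host cell toxicity which is not excluded here; 0% = plate median of DMSO wells and 100% = zero luminescence signal; higher percent means less beta-gal luminescence so fewer parasites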
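assay system = mouse NIH/3T3 fibroblasts infected with β-gal-expressing T. cruzi Tulahuen C4 | input = 5,000 NIH/3T3 host cells per well | buffer or medium = DMEM plus 2% FBS | timing = 3 h host attachment, then at least 90 h co-culture | measured by = GalScreen luminescence, 60 min | evaluation = luminescence reflecting intracellular parasite burden, expressed as percent inhibition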
Beta apoptosis: beta cell apoptosis inhibition; INS-1E cytokine-induced death, ATP luminescence, 48 h; percent of positive-control rescue, neutral wells zero; protection from apoptosis, % (no concentration beside the values); actives 0.8% (n = 300,000);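 active = Every replicate reaches about 75%, or at least half do and their mean reaches it too, limit read from the data; inconclusive = At least half of replicates reach the limit but their mean does not; inactive = Under half of replicates reach the limit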;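 note: 0% = cytokine-treated negative control wells and 100% = positive control rescue; higher means more ATP so stronger rescue from cytokine killing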
CHOP inhibitor: blocks CHOP induction under ER stress; inhibition, % at 10 µM; AID 2732; CHO-K1 CHOP-promoter luciferase, tunicamycin-induced, 15-18 h; actives 3.8% (n = 220,000);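 active = compounds that reduced the stress-induced luciferase reporter signal by more than about 70% of percent inhibition, limit read from the data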;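 note: 0% = tunicamycin plus vehicle and 100% = wells without tunicamycin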
CSC inhib: blocks cancer stem cells; cancer stem cell-like cells viability, luminescence; inhibition, % at 7.5 µM; actives 1.1% (n = 300,000); in the data active = inhibition above about 75%; inconclusive = no clear call, values can overlap the other calls; tested in HMLE shEcad cells
PREPL inh: inhibitors of human prolyl oligopeptidase-like enzyme PREPL; Q4J6C6; recombinant PREPL, fluorescence polarization activity-based probe; inhibition, % at 5.96 µM; actives 0.68% (n = 320,000); AID 2751; in the data active = inhibition above about 43%;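 note: 0% = enzyme with DMSO and 100% = wells lacking enzyme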
Target sequence (Q4J6C6 whole entry, looked up): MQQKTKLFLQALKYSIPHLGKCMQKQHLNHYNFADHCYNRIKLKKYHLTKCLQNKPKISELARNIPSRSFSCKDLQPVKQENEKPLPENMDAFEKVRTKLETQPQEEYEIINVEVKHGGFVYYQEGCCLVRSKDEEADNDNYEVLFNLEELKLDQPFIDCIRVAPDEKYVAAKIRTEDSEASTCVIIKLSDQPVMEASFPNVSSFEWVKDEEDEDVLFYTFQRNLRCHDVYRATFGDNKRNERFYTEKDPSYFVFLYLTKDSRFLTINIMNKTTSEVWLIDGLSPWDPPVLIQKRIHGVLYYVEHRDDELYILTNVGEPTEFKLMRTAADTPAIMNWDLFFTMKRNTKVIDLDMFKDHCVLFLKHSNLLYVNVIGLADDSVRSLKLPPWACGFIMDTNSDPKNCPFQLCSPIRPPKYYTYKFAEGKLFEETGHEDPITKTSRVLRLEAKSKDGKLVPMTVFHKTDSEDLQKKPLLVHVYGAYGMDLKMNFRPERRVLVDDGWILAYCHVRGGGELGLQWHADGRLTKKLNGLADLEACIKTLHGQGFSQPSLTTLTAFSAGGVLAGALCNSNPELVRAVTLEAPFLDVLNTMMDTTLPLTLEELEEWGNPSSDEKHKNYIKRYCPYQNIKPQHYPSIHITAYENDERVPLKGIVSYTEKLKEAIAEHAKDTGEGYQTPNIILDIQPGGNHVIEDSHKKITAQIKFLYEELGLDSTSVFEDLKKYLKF
Active calls of the source: *; u = inconclusive; x = not tested or not shown.

SMILES | NR3A LBD binder | T cruzi inh | Beta apoptosis | CHOP inhibitor | CSC inhib | PREPL inh
Fc1ccc2nc(Nc3nc4c(F)cc(F)cc4s3)sc2c1 | 34* | -21 | 90* | 10 | 49 | 16
COc1cccc(CNC(=O)CSc2nc(=O)n(Cc3ccncc3)c3c2CCC3)c1 | 1 | -7 | x | x | -4 | -4
CC(=O)c1ccc(-c2ccc([C@H]3[C@H]4C=CC[C@@H](C)[C@@H]4C(=O)N3Cc3ccccc3)c(F)c2)cc1 | 1 | 46 | 9 | 2 | 75* | -17
Cc1ccc(-c2nc(-c3cccnc3)sc2CC(=O)O)cc1 | 1 | -10 | -4 | 25 | 5 | -14
CCOc1ccc2nc(SCC(=O)c3ccccc3)sc2c1 | 2 | -9 | -1 | 94* | -2 | -2
COc1ccc(CC(=O)Nc2ccc(-c3nc4cc(C)ccc4o3)c(O)c2)cc1OC | -6 | -4 | 16 | -69 | -4 | 8
O=C(NC(=S)Nc1cccc(Cl)c1N1CCCCC1)c1ccc2c(c1)OCCO2 | 1 | 35 | 16 | 35 | 82* | 4
COc1ccccc1N(C)S(=O)(=O)c1ccc(C)c(C(=O)NCc2ccccn2)c1 | 2 | x | 5 | x | -4 | 5
COc1cc(C=C2C(=O)c3ccccc3C2=O)ccc1O | 0 | -2 | 12 | 8 | 8 | 9
CCN(CCNC(=O)Nc1ccc(Cl)cc1)c1ccccc1 | 22* | 21 | 13 | 75* | 4 | 7
COc1cc(NC(=O)CCN2CCN(C/C=C/c3ccccc3)CC2)cc(OC)c1 | 0 | 58* | -5 | x | -6 | x
Cc1ccc(Cl)cc1NC(=S)N(Cc1ccccc1)Cc1cccnc1 | 0 | 76* | -5 | 22 | -7 | 6
Cc1cccc2sc(NC(=O)c3ccc(NS(=O)(=O)c4cccs4)cc3)nc12 | 36* | -1 | -2 | 43 | 60 | 11
CCc1ccc2[nH]c(=O)c(C(c3nnnn3Cc3ccccc3)N3CCOCC3)cc2c1 (centres undefined) | 0 | 2 | 0 | 0 | 32 | 15
CCC(=O)N/N=C/c1ccc(OS(=O)(=O)c2ccccc2)cc1 | -3 | -2 | -1 | 15 | -14 | -18
CN1CCc2c(sc3c2C(=O)NC(c2ccc(-c4ccc(Cl)cc4)o2)N3)C1 (centres undefined) | 2 | 8 | -7 | -33 | -8 | 28
O=C(Nc1ccc(-c2csc(Nc3ccccc3)n2)cc1)c1cccc(C(F)(F)F)c1 | 26* | 35 | -1 | 91* | 14 | 14
Cc1cccc(NS(=O)(=O)c2ccc(C(=O)N3CCCC3)cc2)c1C | 19* | -10 | 0 | x | -8 | -4
COc1ccc(C(=O)/C=C/c2ccc(O)cc2)cc1 | 7 | -5 | -1 | -37 | 23 | 17
CCc1ccc(CN(C)C(=O)c2ccc3c(c2)OCCO3)cc1 | 0 | -7 | -3 | x | 5 | -1
CC(=O)Nc1ccc(C(=O)CN2CCN(c3ccccc3)CC2)cc1 | -1 | -6 | -6 | x | -5 | 7
Cc1ccc(C2/C=C\CC(NC(=O)OCC3c4ccccc4-c4ccccc43)CC(=O)N2Cc2ccccc2)cc1 (centres undefined) | -1 | x | x | x | x | x
CCSc1nc(=S)cc(C)[nH]1 | 10* | 18 | -5 | -25 | 0 | 9
O=C(Nc1nc2ccccc2s1)C1CCCN1S(=O)(=O)c1ccc(Cl)cc1 (centres undefined) | -11 | 15 | 4 | 92* | -11 | -16
Cc1ccc2[nH]c(=O)c(C(c3nnnn3CC3CCCO3)N3CCCc4ccccc43)cc2c1 (centres undefined) | 19* | 20 | -3 | 53 | -4 | 14
SMILES | NR3A LBD binder | T cruzi inh | Beta apoptosis | CHOP inhibitor | CSC inhib | PREPL inh
O=C(NCc1ccccc1Cl)c1ccc(S(=O)(=O)N2CCCC2)cc1 | 2 | x | x | x | x | 2
CC(C)Cc1nc(N2CCN(C(=O)c3ccco3)CC2)c(C#N)c2c1CCC2 | 2 | 28 | 1 | 1 | 4 | 11
CC(=O)Nc1ccc(NC(=O)c2ccc(NC(=O)c3ccccc3)cc2)cc1 | 28* | -7 | -1 | x | -9 | 0
Clc1ccccc1Nc1nc(-c2cccnc2)cs1 | -15 | 8 | -5 | 6 | 24 | 14
O=C(CSc1ccc2nnc(-c3ccc(Cl)cc3)n2n1)N1CCCC1 | 0 | 0 | 1 | x | 0 | 5
Cc1ccc(C)c(Cn2c(C(=O)OC(C)C)cc3c2ccn3C)c1 | -2 | 14 | 5 | 73* | 20 | 5
OCCN(Cc1ccccc1)Cc1ccc(C(F)(F)F)cc1 | 0 | 15 | -6 | 91* | 1 | 16
COC(=O)c1cccc(NC(=O)Nc2ccc(Cl)cc2)c1 | 35* | -8 | 8 | 11 | 5 | -1
CCOc1ccc(OCc2ccc(C(=O)N/N=C(\C)c3ccccn3)cc2)cc1 | 0 | 41 | 102* | 53 | -8 | -3
CCOC(=O)c1c(C)oc2c1cc(O)c1ccccc12 | 0 | -11 | -11 | 77* | -8 | 16
Nc1cc(=O)[nH]c(SCC(=O)N2CCC(Cc3ccccc3)CC2)n1 | 0 | x | -4 | x | 4 | 15
Cc1[nH]c2ccccc2c1CCN(Cc1cccnc1)C(=S)Nc1ccc(F)cc1 | -9 | 41 | -6 | 5 | -2 | 20
O=C(NN=Cc1ccccc1O)c1cccc([N+](=O)[O-])c1 | 3 | x | x | x | x | x
O=C(NCCN1C(=O)S/C(=C\c2cccc(Cl)c2Cl)C1=O)C1=COCCO1 | 1 | -1 | -7 | x | 11 | 18
Cc1[nH]c2ccccc2c1C(=O)COC(=O)c1c(-c2ccccc2Cl)noc1C | 24* | 4 | 4 | 66 | 37 | -5
Cc1c(C(=O)N/N=C/c2ccccc2)[nH]c2ccc(Cl)cc12 | 30* | -19 | 4 | -42 | 50 | 8
Cc1ccc(C(=O)NC(=S)Nc2ccc(-c3cc4ccccc4oc3=O)cc2)c(C)c1 | 0 | 0 | -4 | 95* | -13 | -1
Cc1nc(-c2cccc(NS(=O)(=O)c3ccc4ccccc4c3)c2)cs1 | 10* | -17 | -2 | -11 | -20 | -73
NC(=O)c1ccc(NC(=O)COC(=O)c2c3c(nc4ccccc24)/C(=C\c2cccs2)CCC3)cc1 | 4 | 37 | 60 | 44 | 115* | -13
C[C@@]12C(=O)OC(=O)[C@]1(C)C1CCC2O1 | 1 | x | 79* | x | 109* | -8
CC(C)n1c2ccccc2c2nc3ccccc3nc21 | 8 | -6 | -15 | 72* | 66 | -6
O=C(CSc1nc2ccc(Cl)cc2o1)NCc1ccc2c(c1)OCO2 | -2 | 2 | -2 | 26 | 9 | -37
Cc1ccc(-c2cc(C(F)F)n3ncc(C(=O)N4CCc5ccccc5C4)c3n2)cc1 | 0 | 58* | 3 | 68 | 42 | -5
CCSC1=N/C(=C\c2ccc(C(=O)O)cc2)C(=O)S1 | 20* | 1 | -3 | 26 | -13 | -5
Cc1sc2nc(COC(=O)CNC(=O)c3ccc(C(C)(C)C)cc3)[nH]c(=O)c2c1C | 1 | -12 | -2 | 0 | -12 | -5
O=C(Nc1ccc(C(F)(F)F)cc1)c1ccccc1-n1cnnn1 | 3 | x | 10 | x | x | -1
COCCNC(=O)c1c(N)n(-c2cccc(C)c2)c2nc3ccccc3nc12 | 1 | 9 | -8 | 77* | -6 | 19
